MC4R ag barr – MC4R agonists recruiting beta-arrestin, primary screen, cell-based, luminescence, agonist arm of biased-ligand search; 0.98% of 360,000 active; AID 540308, 2011; Melanocortin receptor 4 (Homo sapiens), P32245; activation, % at 8.9 µM; U2OS MC4R beta-arrestin complementation; percent of melanotan II response, DMSO zero;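 active means activation above a per-plate cutoff, the mean activation of sample wells on that plate plus 3 SD, cut at about 8% in these data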
NR2E3 ag-1 – NR2E3 agonists in two-hybrid cells, primary screen, cell-based, luminescence, CHO-S, Gal4-NCOR/VP16-NR2E3. Photoreceptor-specific nuclear receptor (Homo sapiens), Q9Y5X4. 0.35% of 360,000 active. inhibition of corepressor binding, % at 3.98 µM. luciferase. AID 602229, 2012;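 active means inhibition above the mean of all tested compounds plus 3 SD, cut at about 70% in these data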;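 further: 0% = DMSO with NR2E3 transfected cells and 100% = cells lacking NR2E3 construct; higher means lower luciferase signal from less NR2E3 corepressor binding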
NR2E3 ag-2 – inhibitors of NR2E3-RetCOR corepressor binding, primary screen, NR2E3 agonist project, biochemical, TR-FRET, GST-NR2E3, biotin-RetCOR | 0.12% of 320,000 active | Photoreceptor-specific nuclear receptor (Homo sapiens), Q9Y5X4 | 1536-well | inhibition of corepressor binding, % at 4.78 µM;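 active means percent inhibition above the cutoff of mean plus 3 SD of all tested compounds, set per screening campaign, cut at about 20% in these data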;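 further: 0% = DMSO wells and 100% = biotin wells as full block of FRET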
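Test system – NR2E3–RetCOR corepressor complex · Quantity – NR2E3 fusion 1.35 nM · Buffer or medium – Tris pH 7.5 · Incubation – Compound–protein incubation for 5 h at 4 °C · Technique – TR-FRET, Eu(K)-anti-GST donor, streptavidin-D2 acceptor, ex 340, em 617/671 nm · Evaluation – percent inhibition of 671/617 nm emission ratio versus biotin and DMSO controls · Plate – 1536-well format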
MC4R antag cAMP – MC4R antagonists of cAMP signaling, primary screen, cell-based, TR-FRET, antagonist arm of biased-ligand search; Melanocortin receptor 4 (Homo sapiens), P32245; MC4R-expressing cells, MTII-stimulated cAMP, LANCE TR-FRET; inhibition, % at 6.5 µM; 0.48% of 360,000 active;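 active means inhibition above its plate's cutoff, the mean of tested wells on that plate plus 3 SD, cut at about 29% in these data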;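 further: 0% = Melanotan II alone and 100% = Melanotan II plus saturating MCL0020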
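System: U2OS cells stably expressing human melanocortin 4 receptor (MC4R). Reagent: Melanotan II challenge after compound preincubation. Doses: 6.5 µM. Times: 30-min compound, 1-h challenge, 1-h detection, room temperature. Measured by: TR-FRET with Eu-cAMP and labeled anti-cAMP, 671 nm. Replicates: singlicate.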
PG9 binder – binders of HIV-1 gp120 antibody PG9, primary screen, biochemical, TR-FRET; HIV-1 gp120 / PG9 antibody interaction; TR-FRET gp120-PG9 antibody binding; inhibition, % at 6.7 µM; 0.43% of 360,000 active; AID 624416, 2012; in the data active means inhibition above about 8.5%
Rev-erbA mod – modulators of Rev-erb alpha DNA binding, primary screen, biochemical, FITC-DNA, fluorescence polarization, uHTS; Nuclear receptor subfamily 1 group D member 1 (Homo sapiens), P20393; 0.79% of 370,000 active; Rev-erbα–FITC-DNA binding, 90 min; activity, % at 10 µM;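 active means activity above about 14%, limit read from the data; passing the limit was not always enough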;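 further: 0% = DMSO wells with 35 nM protein and 100% = DMSO wells with 750 nM protein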
Target sequence (P20393 whole entry, looked up): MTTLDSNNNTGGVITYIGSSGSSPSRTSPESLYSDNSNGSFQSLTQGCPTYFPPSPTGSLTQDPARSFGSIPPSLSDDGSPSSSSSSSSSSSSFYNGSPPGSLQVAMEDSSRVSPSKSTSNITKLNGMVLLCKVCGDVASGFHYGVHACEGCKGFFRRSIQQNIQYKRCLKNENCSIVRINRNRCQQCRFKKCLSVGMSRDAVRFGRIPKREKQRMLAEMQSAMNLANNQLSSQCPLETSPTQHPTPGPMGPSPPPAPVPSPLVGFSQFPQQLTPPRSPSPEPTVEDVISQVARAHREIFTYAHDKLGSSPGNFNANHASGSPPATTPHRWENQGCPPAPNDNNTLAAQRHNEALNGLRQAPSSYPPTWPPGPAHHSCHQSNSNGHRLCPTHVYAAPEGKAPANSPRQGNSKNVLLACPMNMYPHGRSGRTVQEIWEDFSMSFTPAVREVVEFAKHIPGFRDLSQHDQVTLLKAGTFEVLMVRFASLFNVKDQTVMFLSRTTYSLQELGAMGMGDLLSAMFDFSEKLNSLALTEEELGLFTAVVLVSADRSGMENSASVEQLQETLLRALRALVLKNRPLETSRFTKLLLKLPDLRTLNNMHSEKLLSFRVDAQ
NR2E3 ag confirm – NR2E3 agonist confirmation in cells, cell-based, luminescence, CHO-S two-hybrid; shares compounds with NR2E3 ag-1; CHO-S mammalian two-hybrid NR2E3-NCOR, luciferase luminescence; inhibition, % at 3.98 µM; 51% of 2,300 active;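 active means average inhibition above a cutoff equal to the mean inhibition of all tested compounds plus one SD, cut at about 70% in these data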;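 further: 0% = DMSO in NR2E3 cells and 100% = DMSO in cells lacking NR2E3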
VP16 counter – GAL4-VP16 reporter modulators, confirmation, counter-screen for NR2E3 agonist project, cell-based, luminescence, CHO-S, high throughput; shares compounds with NR2E3 ag-1; CHO-S GAL4-VP16 luciferase reporter; inhibition, % at 3.98 µM; 29% of 2,300 active; AID 624379, 2012;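 active means mean inhibition above a cutoff equal to the average over all tested compounds plus one standard deviation, cut at about 70% in these data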;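 further: luciferase from a UAS reporter driven by GAL4-VP16 transactivation; 0% = DMSO with VP16-transfected cells and 100% = DMSO with cells lacking VP16; higher means less reporter light so more repression of VP16 activity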
The depositor's hits bear a star. Rows were chosen to be rich in hits. Some 2.7% of all compounds tested hit in one or more screens of this group.

Screening Cc1cccc(C)c1NC(=O)c1ccc2sc([C@H]3C[C@H](O)[C@@H](CO)O3)nc2c1 returned MC4R ag barr -1.0, NR2E3 ag-1 9.9, MC4R antag cAMP 3.4, PG9 binder 1.5 and Rev-erbA mod 2.1.
`O=C(O)c1ccc(-n2ncc(Cl)c(Cl)c2=O)cc1` gave MC4R ag barr -2.5, NR2E3 ag-1 0.5 and MC4R antag cAMP 2.5.
For CC(C)c1nnc(NC(=O)c2ccc3c(c2)OCO3)s1 the results were MC4R ag barr -3.6, NR2E3 ag-1 -140.2, NR2E3 ag-2 -2.1, MC4R antag cAMP 6.0, PG9 binder -0.5 and Rev-erbA mod 4.5.
For O=C(Nc1ccc(Oc2ccccc2)cc1)c1csc([C@H]2C[C@H](O)[C@@H](CO)O2)n1 the results were MC4R ag barr -1.5, NR2E3 ag-1 47.6, MC4R antag cAMP 1.9, PG9 binder 0.1, Rev-erbA mod 8.0, NR2E3 ag confirm 77.6* and VP16 counter 60.5.
`Clc1ccc(-c2nnc(CSc3nnc(-c4cccs4)n3Cc3ccccc3)o2)cc1` gave MC4R ag barr 1.4, NR2E3 ag-1 74.3*, NR2E3 ag-2 0.2, MC4R antag cAMP 14.8, PG9 binder -6.8, Rev-erbA mod 6.6, NR2E3 ag confirm 87.7* and VP16 counter 74.1*.
`OC(COC(c1ccc(F)cc1)c1ccc(F)cc1)CN1CCCC(C(F)(F)F)C1` (centres undefined) gave MC4R ag barr 3.8, NR2E3 ag-1 15.9, NR2E3 ag-2 -0.3, MC4R antag cAMP 20.6, PG9 binder 1.8 and Rev-erbA mod 0.7.
`CC(C)CC1C(=O)N(Cc2cn(CCC3OCCO3)nn2)CCS(=O)(=O)N1Cc1ccc(-c2cccc(CO)c2)cc1` (centres undefined) gave MC4R ag barr 0.2, NR2E3 ag-1 -2.7, MC4R antag cAMP 11.7, PG9 binder -0.9 and Rev-erbA mod -1.6.
Screening Cn1nc(C(F)(F)F)c(/C=N/OC(=O)c2ccccc2)c1SCc1ccccc1Cl returned MC4R ag barr 1.1, NR2E3 ag-1 64.6, NR2E3 ag-2 -4.6, MC4R antag cAMP 8.9, PG9 binder -2.3, Rev-erbA mod 1.8, NR2E3 ag confirm 70.6* and VP16 counter 69.5.
CSCSC1=C(C#N)C(c2ccc(Cl)cc2)C(C(C)=O)=C(C)N1 (centres undefined) was read as NR2E3 ag-2 -1.4.
COc1cc(/C=C(\CC(=O)O)c2nc3ccccc3s2)ccc1OCC(=O)Nc1ccccc1F was read as MC4R ag barr -1.1, NR2E3 ag-1 5.9, MC4R antag cAMP -2.6, PG9 binder -1.5 and Rev-erbA mod -4.4.
Screening COCCn1c(C)c(C)c2c(NCCc3ccccc3)ncnc21 returned MC4R ag barr 0.4, NR2E3 ag-1 52.1, MC4R antag cAMP 4.4, PG9 binder -3.0, Rev-erbA mod 1.5, NR2E3 ag confirm 0.7 and VP16 counter -94.0.
O=C(Nc1ccc2c(c1)OCCO2)C(c1ccnc2ccccc12)N1CCN(c2ccc(C(F)(F)F)cn2)CC1 (centres undefined) was read as NR2E3 ag-1 57.7, PG9 binder -2.3, Rev-erbA mod 3.5, NR2E3 ag confirm 29.2 and VP16 counter 1.5.
Screening CC1=[N+](C)c2c(ccc3cccnc23)C1(C)C returned MC4R ag barr -0.6, NR2E3 ag-1 92.3*, MC4R antag cAMP 7.4, PG9 binder -3.2, Rev-erbA mod 3.9, NR2E3 ag confirm 98.8* and VP16 counter 84.6*.
For Cn1c(=O)n(C)c2cc(NS(=O)(=O)c3ccc(C(C)(C)C)cc3)ccc21 the results were MC4R ag barr -2.9, NR2E3 ag-1 63.2, NR2E3 ag-2 2.4, MC4R antag cAMP -14.4, PG9 binder -1.9, Rev-erbA mod 5.8, NR2E3 ag confirm 82.4* and VP16 counter 75.6*.
For Cc1cc(/C=c2/sc3nc4ccccc4n3c2=O)c(C)n1-c1ccccn1 the results were MC4R ag barr -0.3, NR2E3 ag-1 79.9*, NR2E3 ag-2 0.2, MC4R antag cAMP 16.9, PG9 binder -4.3, Rev-erbA mod -0.5, NR2E3 ag confirm 84.4* and VP16 counter 74.8*.
Screening Cc1ccc(/C=C2\SC(=S)N(CCCC(=O)Nc3cccc(C(=O)O)c3)C2=O)cc1 returned MC4R ag barr -3.4, NR2E3 ag-1 84.8*, NR2E3 ag-2 1.8, MC4R antag cAMP 1.1, PG9 binder -1.4, Rev-erbA mod -6.6, NR2E3 ag confirm 40.4 and VP16 counter 89.2*.
OC1(c2ccc(OC(F)F)cc2)CSC(=Nc2cccnc2)N1C1CC1 (centres undefined) was read as MC4R ag barr -1.9, NR2E3 ag-1 69.0, NR2E3 ag-2 1.2, MC4R antag cAMP 4.0, PG9 binder 3.5, Rev-erbA mod 9.4, NR2E3 ag confirm 70.0 and VP16 counter 60.1.
Screening COc1ccc(NC(=S)Nc2ccc(N)c([N+](=O)[O-])c2)cc1 returned MC4R ag barr -1.8, NR2E3 ag-1 -62.2, NR2E3 ag-2 -4.1, MC4R antag cAMP -7.5, PG9 binder -6.5 and Rev-erbA mod 6.3.
Screening CCNC(=O)COC(=O)CNC(=O)c1cc(Cl)cc([N+](=O)[O-])c1 returned MC4R ag barr -3.0, NR2E3 ag-1 0.6, NR2E3 ag-2 -1.5, MC4R antag cAMP 1.5, PG9 binder -1.6 and Rev-erbA mod 0.1.
`CC(=O)c1cn(CC(=O)Nc2ccc(C)cc2C)c2ccccc12` gave MC4R ag barr -1.4, NR2E3 ag-1 53.7, NR2E3 ag-2 4.3, MC4R antag cAMP -2.9, PG9 binder 1.5, Rev-erbA mod 1.4, NR2E3 ag confirm 76.9* and VP16 counter 48.9.
